Measured values as given in ChEMBL document CHEMBL2375228, “4-Bromo-2-(piperidin-1-yl)thiazol-5-yl-phenyl methanone (12b) inhibits Na+/K(+)-ATPase and Ras oncogene activity in cancer cells” (Eur J Med Chem, 2013).
pIC50: −log10 of the molar value. Calls of active or inactive are those of the source. The rule behind the calls is not given here.

Experiments:
[1] = Cytotoxicity against human Hs683 cells after 72 hrs by MTT assay; format: functional, cell-based; settings: Hs 683, 72 h
In short: (§1)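 Cells grown in RPMI with 10% heat-inactivated fetal calf serum and exposed to compound for 72 h. Overall growth read by MTT colorimetric assay; IC50 derived from it. Six replicates per condition.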

PC-3 [2] = assay: Cytotoxicity against human PC3 cells after 72 hrs by MTT assay; format: functional, cell-based; settings: PC-3, 72 h; in short: as §1
[3] = Cytotoxicity against human U373 cells after 72 hrs by MTT assay; format: functional, cell-based, U-373MG ATCC; settings: U373 MG; in short: as §1
MCF7 [4] = assay: Cytotoxicity against human MCF7 cells after 72 hrs by MTT assay; format: functional, cell-based; settings: MCF7, 72 h; in short: as §1
A549 [5] = assay: Cytotoxicity against human A549 cells after 72 hrs by MTT assay; format: functional, cell-based; settings: A549, 72 h; in short: as §1
SK-MEL-28 [6] = assay: Cytotoxicity against human SK-MEL-28 cells after 72 hrs by MTT assay; format: functional, cell-based; settings: SK-MEL-28, 72 h; in short: as §1
[7] = Inhibition of guinea pig brain Na+/K+-ATPase alpha2 preincubated for 10 mins measured after 30 mins; design: species or system Cavia porcellus
Cavia porcellus [8] = species: Cavia porcellus; assay: Inhibition of guinea pig kidney Na+/K+-ATPase alpha1 preincubated for 10 mins measured after 30 mins relative to POH
SK-MEL-28 [9] = assay: Ratio of perillyl alcohol IC50 to compound IC50 for human SK-MEL-28 cells; format: functional
[10] = Inhibition of Na+/K+-ATPase in guinea pig whole brain homogenate preincubated for 10 mins measured after 30 mins; format: tissue-based, Cavia porcellus
Hs 683 [11] = assay: Ratio of perillyl alcohol IC50 to compound IC50 for human Hs683 cells; format: functional
Cavia porcellus [12] = species: Cavia porcellus; assay: Inhibition of ouabain-insensitive Mg++ATPase in guinea pig brain homogenate at 0.1 to 1mM; format: tissue-based
In short: (§2)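 Brain and kidney homogenates in 110 mM NaCl, 20 mM KCl, 5 mM MgCl2, 50 mM Tris-HCl pH 7.6 with 5 mM ATP; 10 min preincubation at 37 °C, 30 min reaction. Ouabain-insensitive Mg++ATPase activity measured with 3.6 mM ouabain across 0.1–1.0 mM compound.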

Cavia porcellus [13] = species: Cavia porcellus; assay: Inhibition of ouabain-insensitive Mg++ATPase in guinea pig kidney homogenate at 0.1 to 1mM; format: tissue-based; in short: as §2
Hs 683 [14] = assay: Selectivity index for NMRI mouse astrocytes over human Hs683 cells
Cavia porcellus [15] = species: Cavia porcellus; assay: Non competitive inhibition of guinea pig brain Na+/K+-ATPase by double reciprocal plot analysis in presence of K+; format: tissue-based
Cavia porcellus [16] = species: Cavia porcellus; assay: Inhibition of guinea pig brain Na+/K+-ATPase at 1 mM preincubated for 10 mins measured after 30 mins relative to control
Cavia porcellus [17] = species: Cavia porcellus; assay: Non competitive inhibition of guinea pig brain Na+/K+-ATPase by double reciprocal plot analysis in presence of Na+; format: tissue-based
PC-3 [18] = assay: Ratio of perillyl alcohol IC50 to compound IC50 for human PC3 cells; format: functional
[19] = Selectivity index for human U373 cells over NMRI mouse astrocytes; design: species or system U-373MG ATCC
Cavia porcellus [20] = species: Cavia porcellus; assay: Uncompetitive inhibition of purified guinea pig brain Na+/K+-ATPase by double reciprocal plot analysis in presence of ATP; format: tissue-based
Cavia porcellus [21] = species: Cavia porcellus; assay: Non competitive inhibition of guinea pig kidney Na+/K+-ATPase by double reciprocal plot analysis in presence of K+
Hs 683 [22] = assay: Cytostatic activity against human Hs683 cells at 40 uM after 48 to 72 hrs by videomicroscopic analysis relative to control; format: functional
In short: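 Hs683 glioma cells, untreated or at 40 µM, filmed by computer-assisted phase-contrast videomicroscopy over 72 h, one image every 4 min (1080 images), in triplicate. Growth rate = cell count in last image / first image. GGR index = treated ratio / control ratio.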

[23] = Inhibition of Na+/K+-ATPase in guinea pig kidney homogenate preincubated for 10 mins measured after 30 mins; format: tissue-based, Cavia porcellus
[24] = Chemical stability of the compound in RPMI culture medium after 72 hrs by mass spectroscopic analysis; format: physicochemical
In short: (§3)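 5 mM DMSO stock diluted 100-fold in water or RPMI and held at 37 °C for 72 h. Samples infused into ESI-QTOF MS (positive mode, scan 110–950 m/z) with FA 0.2%-MeOH 50:50 as solvent.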

MCF7 [25] = assay: Ratio of perillyl alcohol IC50 to compound IC50 for human MCF7 cells; format: functional
A549 [26] = assay: Ratio of perillyl alcohol IC50 to compound IC50 for human A549 cells; format: functional
[27] = Inhibition of guinea pig kidney Na+/K+-ATPase alpha1 preincubated for 10 mins measured after 30 mins; design: species or system Cavia porcellus
Cavia porcellus [28] = species: Cavia porcellus; assay: Inhibition of guinea pig kidney Na+/K+-ATPase-mediated K+-activated-p-nitrophenylphosphatase activity
In short: (§4)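 Purified guinea pig brain or kidney Na+/K+-ATPase preparations; K+-activated p-nitrophenylphosphatase activity = total activity minus basal activity, with basal measured by replacing KCl with 1 mM ouabain. Mean ± SEM of 3 experiments.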

[29] = Ratio of perillyl alcohol IC50 to compound IC50 for human U373 cells; format: functional, U-373MG ATCC
Cavia porcellus [30] = species: Cavia porcellus; assay: Non competitive inhibition of guinea pig kidney Na+/K+-ATPase by double reciprocal plot analysis in presence of Na+
[31] = Growth inhibition of NMRI mouse astrocytes at 30 to 300 uM after 72 hrs by MTT assay; format: cell-based, Astrocyte; settings: read-out: GI
In short: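 Mouse astrocyte primocultures were plated in uncoated T25 flasks for 72 h, medium was changed and cells grown to confluence. Tested at 0, 30, 60 and 300 µM by MTT colorimetric assay.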

Hs 683 [32] = assay: Inhibition of RAS oncogene activity in human Hs683 cells at 40 uM after 30 seconds by ELISA relative to control; format: cell-based
In short: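 Hs683 glioma cells exposed 30 s at 40 µM, lysed on ice for 15 min, 100 µg protein used. Active Ras captured on GST-Raf-RBD glutathione plate, detected with H-Ras primary and HRP secondary antibodies, read by chemiluminescence. Compared with untreated cells.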

[33] = Chemical stability of the compound in water after 72 hrs by mass spectroscopic analysis; format: physicochemical; settings: buffer; in short: as §3
Hs 683 [34] = assay: Inhibition of RAS oncogene activity in human Hs683 cells 40 uM after 30 seconds by ELISA relative to POH; format: cell-based
[35] = Growth inhibition of NMRI mouse astrocytes after 72 hrs by MTT assay; format: cell-based; settings: Astrocyte
Cavia porcellus [36] = species: Cavia porcellus; assay: Inhibition of guinea pig kidney Na+/K+-ATPase at 1 mM preincubated for 10 mins measured after 30 mins relative to control
[37] = Inhibition of guinea pig brain Na+/K+-ATPase alpha3 preincubated for 10 mins measured after 30 mins; design: species or system Cavia porcellus
Cavia porcellus [38] = species: Cavia porcellus; assay: Inhibition of guinea pig brain Na+/K+-ATPase-mediated K+-activated-p-nitrophenylphosphatase activity; in short: as §4
Cavia porcellus [39] = species: Cavia porcellus; assay: Uncompetitive inhibition of purified guinea pig kidney Na+/K+-ATPase by double reciprocal plot analysis in presence of ATP
Hs 683 [40] = assay: Inhibition of RAS oncogene activity in human Hs683 cells at 2 mM after 5 to 29 mins by ELISA; format: cell-based; settings: in the assay text read “5 to 20 mins” for “5 to 29 mins”
In short: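 Hs683 glioma cells treated with 2 mM for 5 and 20 min, lysed, 100 µg protein used. GTP-Ras captured by GST-Raf-RBD and detected with H-Ras antibody, HRP secondary and chemiluminescence.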

**Q.** What does the source list for `O=C(c1ccccc1)c1sc(N2CCCC2)nc1Br`?
**A.** pIC50 [1]: < 4.00; pIC50 (PC-3 [2]): < 4.00; pIC50 [3]: < 4.00; pIC50 (MCF7 [4]): 4.16; pIC50 (A549 [5]): 4.01; pIC50 (SK-MEL-28 [6]): < 4.00

**Q.** What does the source list for `COC(=O)c1sc2nc(N3CCCC3)sc2c1C`?
**A.** pIC50 [1]: 4.04; pIC50 (PC-3 [2]): < 4.00; pIC50 [3]: 4.05; pIC50 (MCF7 [4]): 4.25; pIC50 (A549 [5]): 4.07; pIC50 (SK-MEL-28 [6]): < 4.00

**Q.** Which results are given for `O=C(c1ccccc1)c1sc(N2CCCC2)nc1Cl`?
**A.** pIC50 [1]: 4.36; pIC50 (PC-3 [2]): < 4.00; pIC50 [3]: 4.09; pIC50 (MCF7 [4]): 4.20; pIC50 (A549 [5]): 4.30; pIC50 (SK-MEL-28 [6]): 4.01

**Q.** What does the source list for `N#Cc1sc(N2CCCC2)nc1Cl`?
**A.** pIC50 [1]: < 4.00; pIC50 (PC-3 [2]): < 4.00; pIC50 [3]: < 4.00; pIC50 (MCF7 [4]): 4.00; pIC50 (A549 [5]): < 4.00; pIC50 (SK-MEL-28 [6]): < 4.00

**Q.** What does the source list for `O=C(c1ccccc1)c1sc(N2CCCCC2)nc1Br`?
**A.** pIC50 [7]: 3.60; Ratio (Cavia porcellus [8]): 3; Ratio IC50 (SK-MEL-28 [9]): 10; pIC50 [10]: 3.46; Ratio IC50 (Hs 683 [11]): 10; inhibition (Cavia porcellus [12]): inactive; inhibition (Cavia porcellus [13]): inactive; Selectivity Index (Hs 683 [14]): >5; pIC50 [1]: 4.42; inhibition (Cavia porcellus [15]): Active; inhibition (Cavia porcellus [16]): > 50%; pIC50 (PC-3 [2]): 4.21; inhibition (Cavia porcellus [17]): Active; Ratio IC50 (PC-3 [18]): 10; Selectivity Index [19]: >5; inhibition (Cavia porcellus [20]): Active; pIC50 [3]: 4.11; inhibition (Cavia porcellus [21]): Active; Activity (Hs 683 [22]): 40%; pIC50 [23]: 3.26; Stability [24]: Unstable; Ratio IC50 (MCF7 [25]): 10; Ratio IC50 (A549 [26]): 10; pIC50 (MCF7 [4]): 4.46; pIC50 [27]: 3.26; inhibition (Cavia porcellus [28]): inactive; Ratio IC50 [29]: 10; inhibition (Cavia porcellus [30]): Active; inhibition at 72 h, up to 300 µM [31]: < 50%; inhibition (Hs 683 [32]): > 50%; Stability [33]: Unstable; pIC50 (A549 [5]): 4.32; Ratio (Hs 683 [34]): 40; pIC50 [35]: < 3.52; pIC50 (SK-MEL-28 [6]): 4.04; inhibition (Cavia porcellus [36]): > 50%; pIC50 [37]: 3.60; inhibition (Cavia porcellus [38]): Active; inhibition (Cavia porcellus [39]): Active

**Q.** What does the source list for `CC(=O)c1sc(N2CCOCC2)nc1Cl`?
**A.** pIC50 [1]: < 4.00; pIC50 (PC-3 [2]): < 4.00; pIC50 [3]: 4.08; pIC50 (MCF7 [4]): 4.06; pIC50 (A549 [5]): < 4.00; pIC50 (SK-MEL-28 [6]): < 4.00

**Q.** With `C=C(C)[C@@H]1CC=C(CO)CC1` [PERILLYL ALCOHOL] as the molecule, how does the pIC50 [1] read?
**A.** < 3.00

**Q.** And the pIC50 (PC-3 [2])?
**A.** < 3.00

**Q.** What about the pIC50 [3] of the same molecule?
**A.** < 3.00

**Q.** And the inhibition (Hs 683 [40])?
**A.** Active

**Q.** And the pIC50 (MCF7 [4])?
**A.** < 3.00

**Q.** And the pIC50 (A549 [5])?
**A.** < 3.00

**Q.** And the pIC50 (SK-MEL-28 [6])?
**A.** < 3.00

**Q.** With `COC(=O)c1sc2nc(N3CCCCC3)sc2c1C` as the molecule, how does the pIC50 [1] read?
**A.** < 4.00

**Q.** And the pIC50 (PC-3 [2])?
**A.** 4.03

**Q.** And the pIC50 [3]?
**A.** < 4.00

**Q.** What about the pIC50 (MCF7 [4]) of the same molecule?
**A.** 4.05

**Q.** And the pIC50 (A549 [5])?
**A.** < 4.00

**Q.** What about the pIC50 (SK-MEL-28 [6]) of the same molecule?
**A.** < 4.00
